Consider 8 compounds from ChEMBL document CHEMBL1144682, “Glycosyl and polyalcoholic prodrugs of lonidamine” (Bioorg Med Chem Lett, 2008).

In brackets after ≈: the same amount, converted by molar mass. Activity calls are given as the source filed them. No cut-off for these calls is given here.

Series [1] can be described thus: Solubility in water. In kind it is physicochemical. The following applies: for solubility: water.
The nature of series [2]: Partition coefficient, log P of the compound. In kind it is physicochemical. Conditions: octanol/water.
Series [3] is described as follows: Stability in human plasma assessed as half life of hydrolysis. Type of series: ADME, cell-free. The method, boiled down:
(§1)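 Enzymatic hydrolysis in 80% rat plasma or 80% human plasma at 37 °C. t1/2 taken from first-order kinetic plots. Values are means of three experiments with SEM.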

A short description of series [4]: Chemical stability assessed as half life of hydrolysis at pH 1.3. Type of series: physicochemical. Conditions: buffer. Put shortly: (§2)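 Non-enzymatic chemical hydrolysis of the prodrugs in buffer at pH 1.3 (simulated gastric conditions) and in phosphate buffer at pH 7.4, at 37 °C. Followed for up to 120 h. First-order kinetic plots gave Kobs and t1/2. Values are means of three experiments with SEM.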

Series [5] can be described thus: Chemical stability assessed as half life of hydrolysis at pH 7.4. In kind it is physicochemical. The following applies: buffer. Put shortly:
as §2

A short description of series [6]: Stability in rat plasma assessed as half life of hydrolysis. Type of series: ADME, cell-free. Put shortly:
as §1

The test system of the next series is PC-3. Briefly: Growth inhibition of human PC3 cells by SRB assay. Type of series: functional. The method, boiled down:
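Human PC-3 prostate cancer cells tested by sulforhodamine B assay following the NCI protocol. Concentrations went up to 100 μM, and GI50 was derived.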
(Sulforhodamine B stains cellular protein and so reports cell mass.)

Series [7] can be described thus: Cytotoxicity against human SKOV cells at 300 uM after 12 hrs. Type of series: functional. The method, boiled down:
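SK-OV ovarian carcinoma cells treated for 12 h at 50, 150 or 300 μM drug with 0.01% DMSO present. Cell viability read out as % inhibition.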

The nature of series [8]: Cell cycle arrest in human SKOV cells assessed as decrease in S phase accumulation at 50 uM after 12 hrs by flow cytometry. In kind it is functional, cell-based. Put shortly: (§3)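 SK-OV ovarian carcinoma cells exposed for 12 h to drug at 50 or 150 μM with 0.01% DMSO present. Cells stained with propidium iodide and analysed by flow cytometry for G1, S and G2 distribution. Values are means ± SEM of three independent experiments.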
(In flow cytometry, cells or beads pass a laser one at a time.)

Series [9] is described as follows: Cell cycle arrest in human SKOV cells assessed as decrease in S phase accumulation at 150 uM after 12 hrs by flow cytometry. Type of series: functional, cell-based. The method, boiled down:
as §3

A short description of series [10]: Cell cycle arrest in human SKOV cells assessed as accumulation at G1 phase at 150 uM after 12 hrs by flow cytometry. In kind it is functional, cell-based. Put shortly:
as §3

`O=C(OCC(O)CO)c1nn(Cc2cc(Cl)cc(Cl)c2)c2ccccc12` (stereo not given) returned a solubility in series [1] of 0.51 µg/mL (≈ 1.29 µM). The compound also had a logP in series [2] of 3.96.
In the case of `O=C(OC[C@@H](O)[C@H](O)COC(=O)c1nn(Cc2cc(Cl)cc(Cl)c2)c2ccccc12)c1nn(Cc2cc(Cl)cc(Cl)c2)c2ccccc12`, in series [1] (buffer), the Activity entry was “Not Active”.
Turning to `O=C(O[C@@H]1[C@@H](O)[C@H](O)O[C@H](CO)[C@H]1O)c1nn(Cc2cc(Cl)cc(Cl)c2)c2ccccc12`, the half-life was 0.711 h in series [3], > 120 h in [4], 44.1 h in [5] and 0.534 h in series [6]. The compound also had a solubility in series [1] of 118 µg/mL (≈ 245 µM). For the same compound, the logP in [2] worked out at 2.19.
Take `O=C(O)c1nn(Cc2ccc(Cl)cc2Cl)c2ccccc12` [LONIDAMINE]: the outcome in the series on PC-3 was inactive. Further, in [1], the solubility was found to be 17 µg/mL (≈ 52.9 µM). In [2], the log partition coefficient (logP) was found to be 1.3.
For `O=C(O[C@@H]([C@H](O)[C@H](O)CO)[C@H](O)CO)c1nn(Cc2cc(Cl)cc(Cl)c2)c2ccccc12`, the half-life is 6 h in [3], > 120 h in series [4], 80.7 h in series [5] and 2.17 h in series [6]. Also, halving of growth in the series with PC-3 (GI50) required 3.16 µM. The compound further had an inhibition at 300 µM in series [7] of 30%. The same compound came in with a solubility in series [1] of 137 µg/mL (≈ 283 µM). Besides, the logP in series [2] is 2.55.
Take `O=C(OC[C@@H](O)[C@H](O)CO)c1nn(Cc2cc(Cl)cc(Cl)c2)c2ccccc12`: in series [1], the concentration in solution (solubility) was 1.2 µg/mL (≈ 2.82 µM). In addition, the logP in [2] was 3.04.
As to `O=C(OC[C@H]1O[C@@H](O)[C@H](O)[C@H]1O)c1nn(Cc2cc(Cl)cc(Cl)c2)c2ccccc12`, the concentration in solution in series [1] (solubility) came to 1.3 µg/mL (≈ 2.87 µM). This compound came in with a logP in series [2] of 3.4.
Turning to `O=C(OC[C@H]1OC(O)[C@H](O)[C@@H](O)[C@H]1O)c1nn(Cc2cc(Cl)cc(Cl)c2)c2ccccc12` (stereo not given in full), the outcome in series [8], in series [9] and in [10] was Active. The half-life was 2.06 h in [3], > 120 h in series [4], 114 h in [5] and 0.995 h in series [6]. The GI50 in the series with PC-3 turned out to be 3.16 µM. For the same compound, at 300 µM the inhibition in series [7] was 60%. The compound further registered a solubility in series [1] of 84.3 µg/mL (≈ 174 µM). For the same compound, the logP in series [2] worked out at 2.54.

The term solubility denotes how much of the substance goes into solution per volume. The logP is the decadic logarithm of the partition coefficient of the neutral form, usually between octanol and water. A lower logP goes with a more hydrophilic compound. What is called half-life is the time in which the quantity being followed falls by half. As usually defined, the GI50 is the concentration giving 50% growth inhibition. A high value points to lower sensitivity of the cells. The term inhibition denotes the drop in the measured response relative to a control, in per cent. Read a high inhibition as a response far below the control.
